“And” between values parts separate entries of the source, which are not always exact repeats. Equal values may be shown once.
Tested on: U2OS
Experiment: Multiplex assay against U2OS
Format: toxicity, cell-based
Conditions: human
Procedure, shortened: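 Tubulin, mitochondrial-mass and membrane-permeability phenotypes are per cents of healthy-nucleus cells. Cells were gated by CellPathfinder machine learning into Hoechst high-intensity objects or normal cells, normal cells into healthy, pyknosed or fragmented nuclei, and pyknosed cells into mitotic or apoptotic. Before that, live cells stained at seeding with Hoechst33342, BioTracker Green Microtubule Cytoskeleton Dye, MitoTracker Red and Annexin V Alexa Fluor 680 were imaged on a CQ1 microscope at 37°C and 5% CO2 after compound addition.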

[1] = 12 h, 1 µM, compound concentration 1 uM
[2] = 12 h, 10 µM, compound concentration 10 uM
[3] = 24 h, 1 µM, compound concentration 1 uM
[4] = 24 h, 10 µM, compound concentration 10 uM
[5] = 48 h, 1 µM, compound concentration 1 uM
[6] = 48 h, 10 µM, compound concentration 10 uM

Cc1cc(=O)n(C)c2cc(N3C(=O)CC[C@H](NS(=O)(=O)CC(C)C)[C@H]3c3ccc(Cl)cc3)ccc12
Population Apoptotic (%) [1]: 87% and 63%
Population Fragmented Nuclei (%) [1]: 24% and 21%
Population Healthy Nuclei (%) [1]: 66% and 68%
Population Hoechst High Intensity Objects (%) [1]: 3% and 1%
Population Membrane Permeable-Phenotype (%) [1]: 3% and 2%
Population Mitochondria Different-Phenotype (%) [1]: 1% and 2%
Population Mitotic Cells (%) [1]: 12% and 36%
Population Normal (%) [1]: 96% and 98%
Population Pyknosed Nuclei (%) [1]: 9% and 10%
Population Tubulin-Different-Phenotype (%) [1]: 1%
Total Cell Count [1]: 263 and 110
Population Apoptotic (%) [2]: 57%
Population Fragmented Nuclei (%) [2]: 21% and 16%
Population Healthy Nuclei (%) [2]: 55% and 60%
Population Hoechst High Intensity Objects (%) [2]: 5% and 3%
Population Membrane Permeable-Phenotype (%) [2]: 63% and 35%
Population Mitochondria Different-Phenotype (%) [2]: 44% and 68%
Population Mitotic Cells (%) [2]: 42%
Population Normal (%) [2]: 94% and 96%
Population Pyknosed Nuclei (%) [2]: 23%
Population Tubulin-Different-Phenotype (%) [2]: 65% and 60%
Total Cell Count [2]: 240 and 83
Population Apoptotic (%) [3]: 74% and 82%
Population Fragmented Nuclei (%) [3]: 20% and 18%
Population Healthy Nuclei (%) [3]: 68% and 69%
Population Hoechst High Intensity Objects (%) [3]: 3% and 1%
Population Membrane Permeable-Phenotype (%) [3]: 6% and 9%
Population Mitochondria Different-Phenotype (%) [3]: 3% and 2%
Population Mitotic Cells (%) [3]: 25% and 17%
Population Normal (%) [3]: 96% and 98%
Population Pyknosed Nuclei (%) [3]: 11%
Population Tubulin-Different-Phenotype (%) [3]: 4% and 6%
Total Cell Count [3]: 322 and 146
Population Apoptotic (%) [4]: 71% and 81%
Population Fragmented Nuclei (%) [4]: 20% and 26%
Population Healthy Nuclei (%) [4]: 56% and 62%
Population Hoechst High Intensity Objects (%) [4]: 5% and 2%
Population Membrane Permeable-Phenotype (%) [4]: 25% and 36%
Population Mitochondria Different-Phenotype (%) [4]: 40% and 59%
Population Mitotic Cells (%) [4]: 28% and 18%
Population Normal (%) [4]: 94% and 97%
Population Pyknosed Nuclei (%) [4]: 23% and 10%
Population Tubulin-Different-Phenotype (%) [4]: 28% and 50%
Total Cell Count [4]: 262 and 108
Population Apoptotic (%) [5]: 77% and 95%
Population Fragmented Nuclei (%) [5]: 14% and 15%
Population Healthy Nuclei (%) [5]: 73%
Population Hoechst High Intensity Objects (%) [5]: 1%
Population Membrane Permeable-Phenotype (%) [5]: 4% and 6%
Population Mitochondria Different-Phenotype (%) [5]: 3% and 5%
Population Normal (%) [5]: 98%
Population Pyknosed Nuclei (%) [5]: 11% and 10%
Population Tubulin-Different-Phenotype (%) [5]: 2% and 4%
Total Cell Count [5]: 508 and 199
Population Apoptotic (%) [6]: 84% and 71%
Population Fragmented Nuclei (%) [6]: 25% and 21%
Population Healthy Nuclei (%) [6]: 51% and 60%
Population Hoechst High Intensity Objects (%) [6]: 6% and 5%
Population Membrane Permeable-Phenotype (%) [6]: 15% and 30%
Population Mitochondria Different-Phenotype (%) [6]: 15% and 35%
Population Mitotic Cells (%) [6]: 15% and 28%
Population Normal (%) [6]: 93% and 94%
Population Pyknosed Nuclei (%) [6]: 22% and 18%
Population Tubulin-Different-Phenotype (%) [6]: 10% and 23%
Total Cell Count [6]: 331 and 120

Cn1cc(C(=O)OCC2CCN(CCNS(C)(=O)=O)CC2)c2ccccc21
Population Apoptotic (%) [1]: 73% and 77%
Population Fragmented Nuclei (%) [1]: 27% and 20%
Population Healthy Nuclei (%) [1]: 63% and 71%
Population Hoechst High Intensity Objects (%) [1]: 3% and 0%
Population Membrane Permeable-Phenotype (%) [1]: 7% and 13%
Population Mitochondria Different-Phenotype (%) [1]: 4% and 5%
Population Mitotic Cells (%) [1]: 26% and 22%
Population Normal (%) [1]: 96% and 100%
Population Pyknosed Nuclei (%) [1]: 8%
Population Tubulin-Different-Phenotype (%) [1]: 5% and 6%
Total Cell Count [1]: 226 and 110
Population Apoptotic (%) [2]: 53% and 57%
Population Fragmented Nuclei (%) [2]: 36% and 18%
Population Healthy Nuclei (%) [2]: 58% and 76%
Population Hoechst High Intensity Objects (%) [2]: 0% and 1%
Population Membrane Permeable-Phenotype (%) [2]: 10% and 17%
Population Mitochondria Different-Phenotype (%) [2]: 5% and 13%
Population Mitotic Cells (%) [2]: 46% and 42%
Population Normal (%) [2]: 99% and 98%
Population Pyknosed Nuclei (%) [2]: 5%
Population Tubulin-Different-Phenotype (%) [2]: 5% and 9%
Total Cell Count [2]: 252 and 137
Population Apoptotic (%) [3]: 95% and 100%
Population Fragmented Nuclei (%) [3]: 26% and 17%
Population Healthy Nuclei (%) [3]: 65% and 78%
Population Hoechst High Intensity Objects (%) [3]: 2% and 0%
Population Membrane Permeable-Phenotype (%) [3]: 4% and 10%
Population Mitochondria Different-Phenotype (%) [3]: 2% and 5%
Population Mitotic Cells (%) [3]: 4% and 0%
Population Normal (%) [3]: 97% and 100%
Population Pyknosed Nuclei (%) [3]: 8% and 4%
Population Tubulin-Different-Phenotype (%) [3]: 3% and 6%
Total Cell Count [3]: 263 and 144
Population Apoptotic (%) [4]: 92% and 64%
Population Fragmented Nuclei (%) [4]: 33% and 16%
Population Healthy Nuclei (%) [4]: 61% and 73%
Population Hoechst High Intensity Objects (%) [4]: 2% and 1%
Population Membrane Permeable-Phenotype (%) [4]: 11% and 12%
Population Mitochondria Different-Phenotype (%) [4]: 5% and 8%
Population Normal (%) [4]: 97% and 98%
Population Pyknosed Nuclei (%) [4]: 4% and 9%
Population Tubulin-Different-Phenotype (%) [4]: 4% and 8%
Total Cell Count [4]: 281 and 150
Population Apoptotic (%) [5]: 91% and 57%
Population Fragmented Nuclei (%) [5]: 20% and 13%
Population Healthy Nuclei (%) [5]: 69% and 75%
Population Hoechst High Intensity Objects (%) [5]: 1% and 2%
Population Membrane Permeable-Phenotype (%) [5]: 8% and 6%
Population Mitochondria Different-Phenotype (%) [5]: 3% and 5%
Population Normal (%) [5]: 98% and 97%
Population Pyknosed Nuclei (%) [5]: 9% and 10%
Population Tubulin-Different-Phenotype (%) [5]: 5% and 4%
Total Cell Count [5]: 372 and 182
Population Apoptotic (%) [6]: 88% and 75%
Population Healthy Nuclei (%) [6]: 58% and 79%
Population Hoechst High Intensity Objects (%) [6]: 1% and 3%
Population Membrane Permeable-Phenotype (%) [6]: 9% and 13%
Population Mitochondria Different-Phenotype (%) [6]: 4% and 6%
Population Mitotic Cells (%) [6]: 11% and 25%
Population Normal (%) [6]: 98% and 97%
Population Pyknosed Nuclei (%) [6]: 10%
Population Tubulin-Different-Phenotype (%) [6]: 7% and 5%
Total Cell Count [6]: 341 and 200

CC(C)(c1ccc(O)cc1)c1ccc(O)cc1 [BISPHENOL A]
Population Apoptotic (%) [1]: 38.24% and 39.39%
Population Fragmented Nuclei (%) [1]: 2.9% and 4.3%
Population Healthy Nuclei (%) [1]: 88.13% and 77.96%
Population Hoechst High Intensity Objects (%) [1]: 0%
Population Membrane Permeable-Phenotype (%) [1]: 0.3% and 2.76%
Population Mitochondria Different-Phenotype (%) [1]: 0.3% and 6.21%
Population Mitotic Cells (%) [1]: 61.76% and 60.61%
Population Normal (%) [1]: 100%
Population Pyknosed Nuclei (%) [1]: 8.97% and 17.74%
Population Tubulin-Different-Phenotype (%) [1]: 0.9% and 0.69%
Total Cell Count [1]: 379 and 186
Population Apoptotic (%) [2]: 50% and 47.62%
Population Fragmented Nuclei (%) [2]: 2.17% and 6.45%
Population Healthy Nuclei (%) [2]: 87.31% and 80%
Population Hoechst High Intensity Objects (%) [2]: 0%
Population Membrane Permeable-Phenotype (%) [2]: 0.71% and 4.03%
Population Mitochondria Different-Phenotype (%) [2]: 0.35% and 6.45%
Population Mitotic Cells (%) [2]: 50% and 52.38%
Population Normal (%) [2]: 100%
Population Pyknosed Nuclei (%) [2]: 10.53% and 13.55%
Population Tubulin-Different-Phenotype (%) [2]: 1.42% and 0%
Total Cell Count [2]: 323 and 155
Population Apoptotic (%) [3]: 49.02% and 57.14%
Population Fragmented Nuclei (%) [3]: 2% and 2.2%
Population Healthy Nuclei (%) [3]: 87.82% and 85.46%
Population Hoechst High Intensity Objects (%) [3]: 0%
Population Membrane Permeable-Phenotype (%) [3]: 1.59% and 3.61%
Population Mitochondria Different-Phenotype (%) [3]: 0% and 5.67%
Population Mitotic Cells (%) [3]: 50.98% and 42.86%
Population Normal (%) [3]: 100%
Population Pyknosed Nuclei (%) [3]: 10.18% and 12.33%
Population Tubulin-Different-Phenotype (%) [3]: 0.68% and 0%
Total Cell Count [3]: 501 and 227
Population Apoptotic (%) [4]: 38.3% and 22.58%
Population Fragmented Nuclei (%) [4]: 2.34% and 3.03%
Population Healthy Nuclei (%) [4]: 86.68% and 81.31%
Population Hoechst High Intensity Objects (%) [4]: 0%
Population Membrane Permeable-Phenotype (%) [4]: 0.54% and 5.59%
Population Mitochondria Different-Phenotype (%) [4]: 0.81% and 6.21%
Population Mitotic Cells (%) [4]: 61.7% and 77.42%
Population Normal (%) [4]: 100%
Population Pyknosed Nuclei (%) [4]: 10.98% and 15.66%
Population Tubulin-Different-Phenotype (%) [4]: 0.54% and 0.62%
Total Cell Count [4]: 428 and 198
Population Apoptotic (%) [5]: 38.64% and 58.54%
Population Fragmented Nuclei (%) [5]: 3.22% and 4.97%
Population Healthy Nuclei (%) [5]: 87.66% and 84.29%
Population Hoechst High Intensity Objects (%) [5]: 0%
Population Membrane Permeable-Phenotype (%) [5]: 0.36% and 2.17%
Population Mitochondria Different-Phenotype (%) [5]: 0.24% and 4.66%
Population Mitotic Cells (%) [5]: 61.36% and 41.46%
Population Normal (%) [5]: 100%
Population Pyknosed Nuclei (%) [5]: 9.13% and 10.73%
Population Tubulin-Different-Phenotype (%) [5]: 0.47% and 0%
Total Cell Count [5]: 964 and 382
Population Apoptotic (%) [6]: 36.49% and 60%
Population Fragmented Nuclei (%) [6]: 2.4% and 2.31%
Population Healthy Nuclei (%) [6]: 88.73% and 86.13%
Population Hoechst High Intensity Objects (%) [6]: 0%
Population Membrane Permeable-Phenotype (%) [6]: 1.22% and 3.02%
Population Mitochondria Different-Phenotype (%) [6]: 0.27% and 2.68%
Population Mitotic Cells (%) [6]: 63.51% and 40%
Population Normal (%) [6]: 100%
Population Pyknosed Nuclei (%) [6]: 8.87% and 11.56%
Population Tubulin-Different-Phenotype (%) [6]: 0.68% and 1.34%
Total Cell Count [6]: 834 and 346
